# Reference: ChEMBL document CHEMBL2016444, “Discovery of novel 2-piperidinol-3-(arylsulfonyl)quinoxalines as phosphoinositide 3-kinase α (PI3Kα) inhibitors” (Bioorg Med Chem, 2012)
# Activity calls are given as the source filed them. The calls are words filed in the database; no cut-off is given here.
# Columns and labels:
# [1] = system: KB; test: Cytotoxicity against human KB cells after 72 hrs by MTT assay; type: functional, cell-based
# In short: (§1)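 Cells grown in RPMI-1640 with heat-inactivated 10% FBS, penicillin 100 units/mL, streptomycin, 37 °C, 20% O₂, 5% CO₂. Compounds from 10.0 mg/mL DMSO stocks, diluted. Cells plated 24 h, then exposed to a range of concentrations for 72 h; viable cells read by MTT kit per manufacturer's instructions.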
# [2] = system: A549; test: Cytotoxicity against human A549 cells after 72 hrs by MTT assay; type: functional, cell-based; conditions: A549, 72 h; in short: as §1
# [3] = system: PC-3; test: Cytotoxicity against human PC3 cells after 72 hrs by MTT assay; type: functional, cell-based; conditions: PC-3, 72 h; in short: as §1
# [4] = system: HCT-116; test: Cytotoxicity against human HCT116 cells after 72 hrs by MTT assay; type: functional, cell-based; conditions: HCT-116, 72 h; in short: as §1
# [5] = system: HL-60; test: Cytotoxicity against human HL60 cells after 72 hrs by MTT assay; type: functional, cell-based; conditions: HL-60, 72 h; in short: as §1
# [6] = biological target: T1, Phosphatidylinositol 4,5-bisphosphate 3-kinase catalytic subunit alpha isoform (Homo sapiens, UniProt P42336); test: Inhibition of PI3Kalpha using diC8-PI(4,5)P2 as substrate after 3 hrs by competitive fluorescence polarization assay
# T1 sequence (P42336 whole entry, canonical isoform): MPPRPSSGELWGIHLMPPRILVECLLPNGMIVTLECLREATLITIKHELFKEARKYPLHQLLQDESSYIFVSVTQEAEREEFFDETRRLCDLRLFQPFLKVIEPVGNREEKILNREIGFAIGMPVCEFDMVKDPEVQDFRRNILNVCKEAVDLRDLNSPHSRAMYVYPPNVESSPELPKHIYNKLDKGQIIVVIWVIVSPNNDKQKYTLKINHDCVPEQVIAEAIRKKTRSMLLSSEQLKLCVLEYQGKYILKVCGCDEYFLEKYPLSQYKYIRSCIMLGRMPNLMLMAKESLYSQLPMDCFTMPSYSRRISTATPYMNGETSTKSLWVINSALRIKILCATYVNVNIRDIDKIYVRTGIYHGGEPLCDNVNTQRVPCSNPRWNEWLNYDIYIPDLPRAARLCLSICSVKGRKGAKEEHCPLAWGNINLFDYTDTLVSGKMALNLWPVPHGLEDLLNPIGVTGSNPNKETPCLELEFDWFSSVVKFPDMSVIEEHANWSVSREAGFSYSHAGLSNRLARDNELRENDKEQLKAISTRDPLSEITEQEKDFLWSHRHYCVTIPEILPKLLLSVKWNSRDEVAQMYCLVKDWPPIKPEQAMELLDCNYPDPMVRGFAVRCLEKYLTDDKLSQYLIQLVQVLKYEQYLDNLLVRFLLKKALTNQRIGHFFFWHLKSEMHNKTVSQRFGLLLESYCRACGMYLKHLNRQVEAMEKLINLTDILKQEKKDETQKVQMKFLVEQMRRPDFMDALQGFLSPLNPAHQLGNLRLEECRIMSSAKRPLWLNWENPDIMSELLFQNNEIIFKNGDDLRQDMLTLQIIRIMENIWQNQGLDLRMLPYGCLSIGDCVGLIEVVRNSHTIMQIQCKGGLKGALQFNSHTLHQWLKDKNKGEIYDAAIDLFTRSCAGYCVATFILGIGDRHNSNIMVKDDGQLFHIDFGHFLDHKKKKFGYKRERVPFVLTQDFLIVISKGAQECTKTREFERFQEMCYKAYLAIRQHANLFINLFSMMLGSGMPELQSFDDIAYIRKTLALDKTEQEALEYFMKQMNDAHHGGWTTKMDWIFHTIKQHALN
# In short: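 Competitive fluorescence polarization. Buffer includes MgCl₂ and 10 mM DTT, with diC₈-PI(4,5)P₂ as substrate. Incubated 3 h at room temperature, then quenched with chelators. Phosphoinositide binding protein and a fluorophore-labeled phosphoinositide tracer were added, and samples equilibrated 1 h in the dark before reading.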
# [7] = biological target: T1, Phosphatidylinositol 4,5-bisphosphate 3-kinase catalytic subunit alpha isoform; test: Inhibition of PI3Kalpha-mediated AKT Ser473 phosphorylation in human PC3 cells at 10 uM after 3 hrs by Western blot analysis; type: cell-based; conditions: PC-3
# In short: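 PC3 cells exposed to compound for 3 h. Lysates run on SDS–PAGE and probed for pAkt Ser473 by Western blot, with actin as internal control.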
# [8] = biological target: T1, Phosphatidylinositol 4,5-bisphosphate 3-kinase catalytic subunit alpha isoform; test: Ratio of IC50 for WR1 to compound IC50 for PI3Kalpha using diC8-PI(4,5)P2 as substrate after 3 hrs by competitive fluorescence polarization assay
IC50 [6] [µM],inhibition [7],Ratio IC50 [8],SMILES,IC50 [1] [µM],IC50 [2] [µM],IC50 [3] [µM],IC50 [4] [µM],IC50 [5] [µM]
,,,O=S(=O)(c1ccc(Br)cc1)c1nc2ccccc2nc1N1CCCC1,> 50,> 50,> 50,37.7,6.07
0.44,,,O=S(=O)(c1ccccc1)c1nc2ccccc2nc1N1CCOCC1,,12.6,18.9,5.35,4.47
0.025,Active,,O=S(=O)(c1ccc(Br)cc1)c1nc2ccccc2nc1N1CCC(O)CC1,2.32,0.95,2.02,1.65,0.34
> 50,,,O=S(=O)(c1ccccc1)c1nc2ccccc2nc1N1CCc2ccccc2C1,26.3,19.8,5.01,18.7,0.88
,,,O=S(=O)(c1ccc(Br)cc1)c1nc2ccccc2nc1N1CCCC(O)C1 (stereo unspecified),3.72,2.1,3.69,2.11,3.43
,,,Cc1ccc(S(=O)(=O)c2nc3ccccc3nc2N2CCc3ccccc3C2)cc1,32.1,> 50,22.4,39,3.61
,,,Cc1ccc(S(=O)(=O)c2nc3ccccc3nc2N2CCCC(O)C2)cc1 (stereo unspecified),6.08,1.35,5.33,3.27,6.08
,,,COc1ccc(S(=O)(=O)c2nc3ccccc3nc2N2CCCC2)cc1,> 50,> 50,> 50,> 50,16
,,,O=S(=O)(c1ccc(Br)cc1)c1nc2ccccc2nc1N1CCc2ccccc2C1,> 50,> 50,> 50,> 50,2.61
,,,O=S(=O)(c1ccc(F)cc1)c1nc2ccccc2nc1N1CCCC(O)C1 (stereo unspecified),18.3,8.17,2.13,5.5,2.62
,,,O=S(=O)(c1ccccc1)c1nc2ccccc2nc1N1CCCC(O)C1 (stereo unspecified),3.59,0.31,2.1,1.39,3.02
,,,O=S(=O)(c1ccc(F)cc1)c1nc2ccccc2nc1N1CCCC1,30.1,31.1,12.4,20.6,12.8
21.8,,,O=S(=O)(c1ccccc1)c1nc2ccccc2nc1N1CCCC1,35.8,34.8,20.8,24.2,3.46
,,,O=S(=O)(c1ccc(F)cc1)c1nc2ccccc2nc1N1CCC(O)CC1,9.58,20.2,2.01,1.34,1.45
,,,Cc1ccc(S(=O)(=O)c2nc3ccccc3nc2N2CCCC2)cc1,> 50,> 50,> 50,> 50,9.72
,,,COc1ccc(S(=O)(=O)c2nc3ccccc3nc2N2CCc3ccccc3C2)cc1,> 50,> 50,> 50,22.1,3.69
0.079,,6,O=S(=O)(c1ccccc1)c1nc2ccccc2nc1N1CCC(O)CC1,5.36,2.06,4.98,1.87,2.9
,,,COc1ccc(S(=O)(=O)c2nc3ccccc3nc2N2CCC(O)CC2)cc1,8.06,5.11,9.73,4.69,3.23
,,,O=S(=O)(c1ccc(F)cc1)c1nc2ccccc2nc1N1CCc2ccccc2C1,35.4,22.9,9.23,16.6,4.08
,,,Cc1ccc(S(=O)(=O)c2nc3ccccc3nc2N2CCC(O)CC2)cc1,6.14,4.02,9.52,5.44,4.05
,,,COc1ccc(S(=O)(=O)c2nc3ccccc3nc2N2CCCC(O)C2)cc1 (stereo unspecified),2.12,2.18,3.41,3.52,3.05
